The subject of experiment [1] is Staphylococcus aureus. The experiment is described as follows: microbe, parasite or virus in culture. The note with it: DSM 1182.
Experiment [2] relates to Bacillus subtilis. As to the kind of experiment: Antimicrobial activity against Bacillus subtilis DSM 10 after 24 to 48 hrs by serial dilution method. It is filed as functional.
Experiment [3] relates to Staphylococcus aureus. The experiment is described as follows: Antimicrobial activity against Staphylococcus aureus DSM 346 at 20 uL of 1 mg/ml compound solution after 24 to 48 hrs by serial dilution method. In kind it is functional.
Experiment [4] has as its system Staphylococcus aureus. As to the kind of experiment: Antimicrobial activity against Staphylococcus aureus DSM 346 at 2 uL of 1 mg/ml compound solution after 24 to 48 hrs by serial dilution method. In kind it is functional.
Experiment [5] deals with Staphylococcus aureus. As to the kind of experiment: Antimicrobial activity against Methicillin-resistant Staphylococcus aureus DSM 1182 at 20 uL of 1 mg/ml compound solution after 24 to 48 hrs by serial dilution method. In kind it is functional.
Experiment [6] relates to L929. As to the kind of experiment: Antiproliferative activity against mouse L929 cells after 5 days by MTT assay. Conditions: L929, 120 h. In kind it is functional, cell-based. The method, boiled down:
(§1)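 Serial dilution in 96-well tissue-culture plates starting from 3.0 μL of 1 mg/mL stock. L929 grown in DMEM; MCF-7 and A431 in RPMI; each with 10% FBS. Incubation at 37 °C under 5% CO2 for 5 days. Methanol as negative control, epothilone A as positive control. IC50 in μM.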
(Tetrazolium assays rely on reduction of a dye to a coloured formazan, in cell work by metabolically active cells.)

Experiment [7] deals with HUVEC. As to the kind of experiment: Antiproliferative activity against HUVEC after 5 days by MTT assay. It is filed as functional, cell-based. Conditions: Homo sapiens, 120 h.
Experiment [8] concerns A-431. The experiment is described as follows: Antiproliferative activity against human A431 cells after 5 days by MTT assay. In kind it is functional, cell-based. The note with it: A-431, 120 h. The method, boiled down:
as §1

The subject of experiment [9] is MCF7. The experiment is described as follows: Antiproliferative activity against human MCF7 cells after 5 days by MTT assay. In kind it is functional, cell-based. The note with it: MCF7, 120 h. The method, boiled down: as §1
Experiment [10] deals with Staphylococcus aureus. The note with it: DSM 1182.

Converted amounts (≈) assume the structure as drawn. The source made the active and inactive calls. The rule behind the calls is not given here.

The IC50 is the concentration that gives 50% inhibition.

Consider `CN[C@H](CC(C)C)C(=O)N[C@H]1C(=O)N[C@@H](CC(N)=O)C(=O)N[C@H]2C(=O)N[C@H]3C(=O)N[C@H](C(=O)N[C@H](C(=O)O)c4cc(O)cc(O)c4-c4cc3ccc4O)[C@H](O)c3ccc(c(Cl)c3)Oc3cc2cc(c3O[C@@H]2O[C@H](CO)[C@@H](O)[C@H](O)[C@H]2O[C@H]2C[C@](C)(N)[C@H](O)[C@H](C)O2)Oc2ccc(cc2Cl)[C@H]1O` [VANCOMYCIN], for which the MIC in experiment [1] is 1.6 µg/mL (≈ 1.1 µM).
For `CC(C)C1=C2[C@H]3CC[C@@H]4[C@@H]5O[C@]6(O)[C@@]7(O)[C@@H](OC[C@]6(O)O5)O[C@@H]([C@@H]47)[C@]3(C)CC[C@@]2(C)CC1`, the MIC in experiment [2] was determined as 37.4 µM (≈ 16.8 µg/mL); in experiment [3] it was 15.7 µg/mL; in [5], 140 µM (≈ 62.8 µg/mL). Also, the MIC entry in experiment [4] and in experiment [10] was “inactive” in each case. The IC50 in [6] stood at 16.1 µM; in experiment [7] it was 3.6 µM; in experiment [8], 4.9 µM; in experiment [9], 2 µM.
In the case of `CC(C)C1=C2[C@H]3CC[C@@H]4CO[C@@]5(O)[C@H](O)CO[C@H]6O[C@@H]([C@@H]4[C@]65O)[C@]3(C)CC[C@@]2(C)CC1`, the MIC in [2] is 76.7 µM (≈ 33.3 µg/mL); in [3], 17.9 µM; in [4] it was 6.6 µg/mL (≈ 15.2 µM); in [5] it was 17.9 µM (≈ 7.78 µg/mL). Further, the IC50 in [6] is 17.3 µM; in [7], 4.8 µM; in [8], 5.8 µM; in experiment [9], 2.3 µM. For the same molecule, the MIC entry in experiment [10] was “inactive”.

The values are drawn from ChEMBL document CHEMBL4477192, “Laxitextines A and B, Cyathane Xylosides from the Tropical Fungus Laxitextum incrustatum” (J Nat Prod, 2016).
